Test results taken from ChEMBL document CHEMBL4038284, “Synthesis of novel quinoline-based 4,5-dihydro-1H-pyrazoles as potential anticancer, antifungal, antibacterial and antiprotozoal agents” (Eur J Med Chem, 2017).
≈ marks a conversion by molar mass, not a printed value.

Columns and labels:
[1] = test system: Klebsiella pneumoniae; test: Antibacterial activity against ESBL positive Klebsiella pneumoniae ATCC 700603 after 24 hrs by resazurin dye based microdilution assay; format: functional; settings: Klebsiella pneumoniae, 700603, 24 h
In short: (§1)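 MIC taken as the lowest concentration giving visible inhibition and/or by resazurin (1 mg/mL). Gentamicin was the control. Run in duplicate, repeated at least three times.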

[2] = test system: Klebsiella pneumoniae; test: Antibacterial activity against carbapenemase positive Klebsiella pneumoniae BAA 1705 after 24 hrs by resazurin dye based microdilution assay; format: functional; settings: BAA 1705, 24 h; in short: as §1
[3] = test system: Leishmania panamensis; test: Antileshmanial activity against EpiR/GFP fused Leishmania panamensis MHOM/CO/87/UA140 intracellular amastigotes infected in human […] cells after 72 hrs by flow cytometric method; format: functional, cell-based; settings: MHOM/CO/87/UA140, 72 h
In short: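 PMA-treated U-937 cells (3 × 10^5 cells/mL) infected with stationary-phase GFP L. panamensis promastigotes (15:1), 3 h at 34 °C, then washed. After 24 h, compounds added at 50, 12.5, 3.125 and 0.78 µg/mL for 72 h at 37 °C. EC50 by Probit; triplicate, two experiments.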

[4] = test system: Candida albicans; test: Antifungal activity against Candida albicans ATCC 10231 incubated for 48 hrs under dark condition by broth microdilution method; format: functional; settings: ATCC 10231, 48 h
In short: (§2)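 CLSI M27-A3 broth microdilution in RPMI-1640, DMSO ≤1%, compounds at 250-0.98 µg/mL final. Inoculum 1-5 × 10^3 CFU/mL. Incubated 48 h at 30 °C in a moist dark chamber, read at OD405. MIC80 and MIC50 taken from % inhibition dose-response curves (mean ± SEM, triplicate). Amphotericin B was the positive control.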

[5] = test system: Cryptococcus neoformans; test: Antifungal activity against Cryptococcus neoformans ATCC 32264 incubated for 48 hrs under dark condition by broth microdilution method; format: functional; settings: ATCC 32264, 48 h; in short: as §2
[6] = test system: Candida albicans; test: Growth inhibition of Candida albicans ATCC 10231 at 250 ug/ml incubated for 48 hrs under dark condition by broth microdilution method relative to control; format: functional; settings: ATCC 10231, 48 h, read-out: GI
In short: (§3)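 CLSI M27-A3 broth microdilution in RPMI-1640, DMSO ≤1%. Inoculum 1-5 × 10^3 CFU/mL. Incubated 48 h at 30 °C, dark. % inhibition = 100 − (OD405 test − sterility control)/(OD405 growth control − sterility control), with growth and sterility control wells. Triplicate.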

[7] = test system: Candida albicans; test: Growth inhibition of Candida albicans ATCC 10231 at 125 ug/ml incubated for 48 hrs under dark condition by broth microdilution method relative to control; format: functional; settings: ATCC 10231, 48 h, read-out: GI; in short: as §3
[8] = test system: Candida albicans; test: Growth inhibition of Candida albicans ATCC 10231 at 62.5 ug/ml incubated for 48 hrs under dark condition by broth microdilution method relative to control; format: functional; settings: ATCC 10231, 48 h, read-out: GI; in short: as §3
[9] = test system: Candida albicans; test: Growth inhibition of Candida albicans ATCC 10231 at 31.25 ug/ml incubated for 48 hrs under dark condition by broth microdilution method relative to control; format: functional; settings: ATCC 10231, 48 h, read-out: GI; in short: as §3
[10] = test system: Candida albicans; test: Growth inhibition of Candida albicans ATCC 10231 at 15.62 ug/ml incubated for 48 hrs under dark condition by broth microdilution method relative to control; format: functional; settings: ATCC 10231, 48 h, read-out: GI; in short: as §3
[11] = test system: Candida albicans; test: Growth inhibition of Candida albicans ATCC 10231 at 7.8 ug/ml incubated for 48 hrs under dark condition by broth microdilution method relative to control; format: functional; settings: ATCC 10231, 48 h, read-out: GI; in short: as §3
[12] = test system: Candida albicans; test: Growth inhibition of Candida albicans ATCC 10231 at 3.4 ug/ml incubated for 48 hrs under dark condition by broth microdilution method relative to control; format: functional; settings: ATCC 10231, 48 h, read-out: GI
[13] = test system: Cryptococcus neoformans; test: Growth inhibition of Cryptococcus neoformans ATCC 32264 at 250 ug/ml incubated for 48 hrs under dark condition by broth microdilution method relative to control; format: functional; settings: ATCC 32264, 48 h, read-out: GI; in short: as §3
[14] = test system: Cryptococcus neoformans; test: Growth inhibition of Cryptococcus neoformans ATCC 32264 at 125 ug/ml incubated for 48 hrs under dark condition by broth microdilution method relative to control; format: functional; settings: ATCC 32264, 48 h, read-out: GI; in short: as §3
[15] = test system: Cryptococcus neoformans; test: Growth inhibition of Cryptococcus neoformans ATCC 32264 at 62.5 ug/ml incubated for 48 hrs under dark condition by broth microdilution method relative to control; format: functional; settings: ATCC 32264, 48 h, read-out: GI; in short: as §3
[16] = test system: Cryptococcus neoformans; test: Growth inhibition of Cryptococcus neoformans ATCC 32264 at 31.25 ug/ml incubated for 48 hrs under dark condition by broth microdilution method relative to control; format: functional; settings: ATCC 32264, 48 h, read-out: GI; in short: as §3
[17] = test system: Cryptococcus neoformans; test: Growth inhibition of Cryptococcus neoformans ATCC 32264 at 15.62 ug/ml incubated for 48 hrs under dark condition by broth microdilution method relative to control; format: functional; settings: ATCC 32264, 48 h, read-out: GI; in short: as §3
[18] = test system: Cryptococcus neoformans; test: Growth inhibition of Cryptococcus neoformans ATCC 32264 at 7.8 ug/ml incubated for 48 hrs under dark condition by broth microdilution method relative to control; format: functional; settings: ATCC 32264, 48 h, read-out: GI; in short: as §3
[19] = test system: Cryptococcus neoformans; test: Growth inhibition of Cryptococcus neoformans ATCC 32264 at 3.4 ug/ml incubated for 48 hrs under dark condition by broth microdilution method relative to control; format: functional; settings: ATCC 32264, 48 h, read-out: GI
[20] = test system: Staphylococcus aureus; test: Antibacterial activity against methicillin-sensitive Staphylococcus aureus ATCC 25923 after 24 hrs by resazurin dye based microdilution assay; format: functional; settings: ATCC 25923, 24 h; in short: as §1
[21] = test system: Staphylococcus aureus; test: Antibacterial activity against methicillin-resistant Staphylococcus aureus ATCC 43300 after 24 hrs by resazurin dye based microdilution assay; format: functional; settings: ATCC 43300, 24 h
In short: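 Broth microdilution in Mueller Hinton broth, inoculum 5 × 10^5 – 8 × 10^5. Compound stocks diluted in MHB with 5% DMSO and 0.1% Tween 80. Incubation 24 h at 35-37 °C. MIC is the lowest concentration with visible growth inhibition and/or by resazurin (1 mg/mL) read-out. Gentamicin as control. Run in duplicate, replicated at least three times.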

[22] = test system: Staphylococcus aureus; test: Antibacterial activity against vancomycin-intermediate Staphylococcus aureus after 24 hrs by resazurin dye based microdilution assay; format: functional; in short: as §1
[23] = test system: Escherichia coli; test: Antibacterial activity against Escherichia coli ATCC 25922 after 24 hrs by resazurin dye based microdilution assay; format: functional; settings: ATCC 25922, 24 h; in short: as §1
[24] = test system: Pseudomonas aeruginosa; test: Antibacterial activity against Pseudomonas aeruginosa ATCC 27853 after 24 hrs by resazurin dye based microdilution assay; format: functional; settings: ATCC 27853, 24 h; in short: as §1
[25] = test system: Neisseria gonorrhoeae; test: Antibacterial activity against beta lactamase positive Neisseria gonorrhoeae ATCC 31426 by oxidase test; format: functional
In short: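 Agar dilution MIC on GC agar with 1% isovitalex containing increasing compound concentrations. Plates inoculated with about 1×10^4 CFU (5 µL). MIC is the lowest concentration that inhibited growth, with growth confirmed by oxidase test. Run in duplicate, repeated at least three times.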

[26] = test system: Plasmodium falciparum; test: Antiplasmodial activity against chloroquine-sensitive Plasmodium falciparum 3D7 assessed as reduction in parasitic LDH activity after 48 hrs by Malstat reagent based […] method; format: functional; settings: 3D7, 48 h
In short: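 Unsynchronized P. falciparum 3D7 at 0.5% parasitemia and 1% hematocrit in RPMI with 3% Albumax II. Exposed to 100, 25, 6.25 and 1.56 µg/mL for 48 h at 37 °C under 90% N2/5% CO2/5% O2. After three freeze-thaw cycles, LDH measured with Malstat and NBT/PES, 1 h in the dark, read at 650 nm. IC50 by Probit; triplicate, ≥2 experiments.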

[27] = test system: U-937; test: Cytotoxicity against human U937 cells after 72 hrs by MTT assay; format: cell-based; settings: u-937, 72 h
In short: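 Exponentially growing U-937 at 1 × 10^5 cells/mL in RPMI-1640 with 10% FBS were exposed to 200, 50, 12.5 and 3.125 µg/mL for 72 h at 37 °C, 5% CO2. MTT for 3 h, stopped with isopropanol/SDS, formazan read at 570 nm, blank-corrected. LC50 by Probit from % viability against untreated cells. Triplicate, at least two independent experiments.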

[28] = test system: Trypanosoma cruzi; test: Antitrypanosomal activity against Trypanosoma cruzi Tulahuen intracellular amastigote harboring LacZ infected in human U937 cells after 72 hrs by CPRG/Nonidet reagent based spectrophotometric method; format: functional, cell-based; settings: U-937, 72 h
In short: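 U-937 cells at 2.5 × 10^5 cells/mL in RPMI-1640 with 10% serum and 0.1 µg/mL PMA were infected with β-galactosidase-transfected Tulahuen epimastigotes at 5 parasites per cell. Infected cells were exposed to 50, 12.5, 3.125 and 0.78 µg/mL for 72 h. CPRG (100 uM) and 0.1% Nonidet P-40 were added for 3 h, read at 570 nm. EC50 by Probit. Triplicate, at least two experiments; benznidazole as reference.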

`COc1ccc(C2=NN(c3cc(Cl)cc(Cl)c3)C(c3cccc(Nc4ccnc5cc(Cl)ccc45)c3)C2)cc1` (stereo not given) showed an MIC [1] of over 1000 µg/mL, an MIC [2] of over 1000 µg/mL and an EC50 [3] of 12.6 µg/mL (≈ 22 µM). The MIC50 [4] was at least 250 µg/mL, the MIC80 [4] was at least 250 µg/mL and the MIC50 [5] was at least 250 µg/mL. It also gave an MIC80 [5] of at least 250 µg/mL, an inhibition of growth at 250 µg/mL [6] of 27.9% and an inhibition of growth at 125 µg/mL [7] of 10.3%. The inhibition of growth at 62.5 µg/mL [8] was 9.34%, the inhibition of growth at 31.25 µg/mL [9] was 5.03% and the inhibition of growth at 15.62 µg/mL [10] was 1.75%. It also gave an inhibition of growth at 7.8 µg/mL [11] of 1.72%, an inhibition of growth at 3.4 µg/mL [12] of 1.02% and an inhibition of growth at 250 µg/mL [13] of 43%. For the same compound, the inhibition of growth at 125 µg/mL [14] was 10.2%, the inhibition of growth at 62.5 µg/mL [15] was 6.18% and the inhibition of growth at 31.25 µg/mL [16] was 3.09%. For the same compound, the inhibition of growth at 15.62 µg/mL [17] was 2.11%, the inhibition of growth at 7.8 µg/mL [18] was 0% and the inhibition of growth at 3.4 µg/mL [19] was 0%. It also gave an MIC [20] of over 1000 µg/mL, an MIC [21] of over 1000 µg/mL and an MIC [22] of over 1000 µg/mL. The MIC [23] was over 1000 µg/mL, the MIC [24] was over 1000 µg/mL and the MIC [25] was over 1000 µg/mL. The EC50 [26] was 10.4 µg/mL (≈ 18.1 µM), the LC50 [27] was over 200 µg/mL and the EC50 [28] was 31 µg/mL (≈ 54.1 µM).

Compound `Clc1ccc2c(Nc3cccc(C4CC(c5ccccc5)=NN4c4ccccc4)c3)ccnc2c1` (stereo not given) has an MIC [1] of over 1000 µg/mL, an MIC [2] of over 1000 µg/mL and an EC50 [3] of 22.7 µg/mL (≈ 47.7 µM). For the same compound, the MIC50 [4] was 250 µg/mL (≈ 526 µM), the MIC80 [4] was at least 250 µg/mL and the MIC50 [5] was 250 µg/mL (≈ 526 µM). It also gave an MIC80 [5] of at least 250 µg/mL, an inhibition of growth at 250 µg/mL [6] of 53% and an inhibition of growth at 125 µg/mL [7] of 32.4%. It also gave an inhibition of growth at 62.5 µg/mL [8] of 20.1%, an inhibition of growth at 31.25 µg/mL [9] of 11% and an inhibition of growth at 15.62 µg/mL [10] of 8.69%. It also gave an inhibition of growth at 7.8 µg/mL [11] of 5.03%, an inhibition of growth at 3.4 µg/mL [12] of 3.1% and an inhibition of growth at 250 µg/mL [13] of 52.3%. It also gave an inhibition of growth at 125 µg/mL [14] of 26.5%, an inhibition of growth at 62.5 µg/mL [15] of 20.5% and an inhibition of growth at 31.25 µg/mL [16] of 20.4%. For the same compound, the inhibition of growth at 15.62 µg/mL [17] was 18.4%, the inhibition of growth at 7.8 µg/mL [18] was 13.6% and the inhibition of growth at 3.4 µg/mL [19] was 9.75%. The MIC [20] was over 1000 µg/mL, the MIC [21] was over 1000 µg/mL and the MIC [22] was over 1000 µg/mL. For the same compound, the MIC [23] was over 1000 µg/mL, the MIC [24] was over 1000 µg/mL and the MIC [25] was over 1000 µg/mL. It also gave an EC50 [26] of 13.4 µg/mL (≈ 28.1 µM), an LC50 [27] of over 200 µg/mL and an EC50 [28] of 39.2 µg/mL (≈ 82.5 µM).
